Measurements as given in ChEMBL document CHEMBL4715891, “Development of sulfahydantoin derivatives as β-lactamase inhibitors” (Bioorg Med Chem Lett, 2021).

What was measured:
[1] = Noncompetitive inhibition of 15N-Labeled beta lactamase TEM-1 (unknown origin) over expressed in Escherichia coli BL21(DE3) cells by CENTA; parameters: species or system Bacteria
[2] = Competitive inhibition of 15N-Labeled beta lactamase TEM-1 (unknown origin) over expressed in Escherichia coli BL21(DE3) cells by CENTA; parameters: species or system Bacteria
[3] = Uncompetitive inhibition of 15N-Labeled beta lactamase TEM-1 (unknown origin) over expressed in Escherichia coli BL21(DE3) cells by CENTA; parameters: species or system Bacteria
[4] = Inhibition of 15N-Labeled beta lactamase TEM-1 (unknown origin) over expressed in Escherichia coli BL21(DE3) cells by CENTA; parameters: species or system Bacteria
Procedure, shortened: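 IC50 against TEM-1 from CENTA (300 μM) hydrolysis using two-fold inhibitor dilutions; value derived by fitting a dose-response curve. Enzyme purity >83% by SDS-PAGE.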

Bacteria [5] = assay: Inhibition of 15N-Labeled beta lactamase TEM-1 (unknown origin) over expressed in Escherichia coli BL21(DE3) cells assessed as residual activity at 1 mM by CENTA relative to control
Procedure, shortened: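 TEM-1 (116 nM) screened with inhibitor at 1 mM, hydrolysis of chromogenic CENTA at 300 μM (~8× Km of 36 μM) followed. Activity expressed relative to positive control lacking inhibitor, mean ± standard deviation of at least three replicates. Enzyme purity >83% by SDS-PAGE.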

Bacteria [6] = assay: Inhibition of 15N-Labeled beta lactamase TEM-1 G1u104Lys/Gly238Ser double mutant (unknown origin) over expressed in Escherichia coli BL21(DE3) cells assessed as residual activity at 1 mM by CENTA relative to control
Procedure, shortened: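 TEM-15 produced in E. coli, purified to >83% by SDS-PAGE, used at 56 nM. Inhibitor screened at 1 mM against hydrolysis of the chromogenic substrate CENTA (300 μM). Activity expressed relative to the positive control without inhibitor, as mean ± standard deviation of at least three replicates.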

[7] = Inhibition of 15N-Labeled beta lactamase TEM-1 G1u104Lys/Gly238Ser double mutant (unknown origin) over expressed in Escherichia coli BL21(DE3) cells by CENTA; parameters: species or system Bacteria
Procedure, shortened: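 TEM-15 from E. coli expression, purified to >83% by SDS-PAGE. Hydrolysis of the chromogenic substrate CENTA (300 μM) monitored across two-fold inhibitor dilutions. IC50 obtained by fitting a dose-response curve.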

Row | Structure (SMILES) | Ki [1] | Ki [2] | Ki [3] | IC50 [4] | Activity (Bacteria [5]) | Activity (Bacteria [6]) | IC50 [7]
1 | O=C(O)CN1C(=O)[C@H](Cc2ccc(F)cc2)N(Cc2ccc(Br)cc2)S1(=O)=O | 510 µM | 55 µM | 455 µM | 510 µM | 34% | 53% | 
2 | O=C(O)CN1C(=O)[C@H](Cc2ccc(F)cc2)N(Cc2ccc([N+](=O)[O-])cc2)S1(=O)=O |  |  |  |  | 101% |  | 
3 | COc1ccc(CN2[C@@H](Cc3ccc(Br)cc3)C(=O)N(CC(=O)O)S2(=O)=O)cc1 |  |  |  |  | 92% |  | 
4 | O=C(O)CN1C(=O)[C@H](Cc2ccc(Br)cc2)N(Cc2ccc([N+](=O)[O-])cc2)S1(=O)=O |  |  |  |  | 100% |  | 
5 | COc1ccc(CN2[C@@H](Cc3ccc(F)cc3)C(=O)N(CC(=O)O)S2(=O)=O)cc1 |  |  |  |  | 124% |  | 
6 | O=C(O)CN1C(=O)[C@H](Cc2ccc(Br)cc2)N(Cc2ccc(Br)cc2)S1(=O)=O | 300 µM | 32 µM | 268 µM | 300 µM | 10% | 0% | 130 µM
